Results from ChEMBL document CHEMBL1157078, “Cytotoxic activities of several geranyl-substituted flavanones” (J Nat Prod, 2010).
pEC50: −log10 of the molar value.

Legend:
[1] = tested on: THP-1; assay: Cytotoxicity against human THP1 cells after 72 hrs by erythosin B staining method; assay type: functional, cell-based; conditions: THP-1, 72 h
Procedure, shortened: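 THP-1 cells from ECACC, kept in RPMI with 10% FBS, 2% L-glutamine and 1% penicillin/streptomycin at 37 °C, 5% CO2. Compounds in DMSO were added at five increasing concentrations and cells incubated 72 h. Cells were mixed 1:1 with 0.1% erythrosin B in PBS (pH 7.2-7.4), and unstained (viable) and red (nonviable) cells counted by hemocytometer. EC50 came from dose-response curves of three independent measurements, ±SD.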

[2] = tested on: CCRF-CEM; assay: Cytotoxicity against human CEM cells assessed as viable cells after 72 hrs by calcein AM assay; assay type: functional, cell-based
Procedure, shortened: (§1)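 Cells kept in DMEM with 10% FBS, L-glutamine and antibiotics at 37 °C, 5% CO2, and seeded at about 1.25×10^5 cells/mL, then left 3 h to stabilize. Six 3-fold dilutions were added in triplicate (final 100 to 0.4 μM, DMSO ≤0.6%) for 72 h. Viable cells were stained with 2 μM calcein AM for 1 h and fluorescence read at 485/538 nm. EC50 came from dose-response curves of three independent measurements, ±SD.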

[3] = tested on: HeLa; assay: Cytotoxicity against human HeLa cells assessed as viable cells after 72 hrs by calcein AM assay; assay type: functional, cell-based; procedure, shortened: as §1
[4] = tested on: RPMI-8226; assay: Cytotoxicity against human RPMI8226 cells assessed as viable cells after 72 hrs by calcein AM assay; assay type: functional, cell-based; conditions: RPMI-8226, 72 h; procedure, shortened: as §1
[5] = tested on: U-266; assay: Cytotoxicity against human U266 cells assessed as viable cells after 72 hrs by calcein AM assay; assay type: functional, cell-based; conditions: U-266, 72 h; procedure, shortened: as §1
[6] = tested on: MCF7; assay: Cytotoxicity against human MCF7 cells assessed as viable cells after 72 hrs by calcein AM assay; assay type: functional, cell-based; conditions: MCF7, 72 h; procedure, shortened: as §1
[7] = tested on: BJ; assay: Cytotoxicity against human BJ cells assessed as viable cells after 72 hrs by calcein AM assay; assay type: cell-based; procedure, shortened: as §1

| Structure (SMILES) | pEC50 [1] | pEC50 [2] | pEC50 [3] | pEC50 [4] | pEC50 [5] | pEC50 [6] | pEC50 [7] |
| --- | --- | --- | --- | --- | --- | --- | --- |
| CC(C)=CCC/C(C)=C/Cc1c(O)cc2c(c1O)C(=O)C[C@@H](c1cc(O)cc(O)c1)O2 | 5.07 | 4.91 | 5.20 | 5.15 | 5.72 | > 5.00 | 5.12 |
| COc1cc(O)c([C@@H]2CC(=O)c3c(O)cc(O)cc3O2)cc1C/C=C(\C)CCC=C(C)C | < 5.00 | < 5.00 | < 5.00 | < 5.00 | < 5.00 | < 5.00 | < 5.00 |
| COc1cc([C@@H]2CC(=O)c3c(cc(O)c(C/C=C(\C)CCC=C(C)C)c3O)O2)ccc1O | > 5.00 | > 5.00 | 5.04 | > 5.00 | > 5.00 | > 5.00 | > 5.00 |
| COc1cc([C@H]2Oc3cc(O)c(C/C=C(\C)CCC=C(C)C)c(O)c3C(=O)[C@@H]2O)ccc1O | < 5.00 | < 5.00 | < 5.00 | < 5.00 | < 5.00 | < 5.00 | < 5.00 |
| COc1cc([C@@H]2CC(=O)c3c(cc(O)c(C/C=C(\C)CCC=C(C)C)c3O)O2)cc(O)c1O | > 5.00 | > 5.00 | 5.13 | 5.14 | 5.26 | > 5.00 | 5.33 |
| COc1cc([C@@H]2CC(=O)c3c(cc(O)c(C/C=C(\C)CCC=C(C)C)c3O)O2)cc(OC)c1O | < 5.00 | < 5.00 | < 5.00 | < 5.00 | < 5.00 | < 5.00 | < 5.00 |
| CC(C)=CCC/C(C)=C/Cc1cc(C2CC(=O)c3c(O)cc(O)cc3O2)c(O)cc1O (racemic) [KUWANON E] | < 5.00 | < 5.00 | < 5.00 | < 5.00 | < 5.00 | < 5.00 | < 5.00 |
| O=C1c2c(O)cc(O)cc2O[C@H](c2ccc(O)c(O)c2)[C@H]1O [(+)-TAXIFOLIN] | < 5.00 | < 5.00 | < 5.00 | < 5.00 | < 5.00 | < 5.00 | < 5.00 |
| CC(C)=CCC/C(C)=C/Cc1c(O)cc2c(c1O)C(=O)C[C@@H](c1ccc(O)cc1)O2 [BONANNIONE A] | < 5.00 | 4.94 | < 5.00 | < 5.00 | < 5.00 | < 5.00 | < 5.00 |
| CC[C@@]1(O)C(=O)OCc2c1cc1n(c2=O)Cc2cc3ccccc3nc2-1 [CAMPTOTHECIN] | 6.80 |  |  |  |  |  |  |
| CCOC(=O)NC1=C(N2CC2)C(=O)C(NC(=O)OCC)=C(N2CC2)C1=O [DIAZIQUONE] |  | 6.07 | 5.19 | 5.47 | 5.55 | 5.40 | > 5.00 |
| COc1ccc([C@@H]2CC(=O)c3c(O)cc(O)cc3O2)cc1O [HESPERETIN] | < 5.00 | < 5.00 | < 5.00 | < 5.00 | < 5.00 | < 5.00 | < 5.00 |
| O=C1C[C@@H](c2ccc(O)cc2)Oc2cc(O)cc(O)c21 [NARINGENIN] | < 5.00 | < 5.00 | < 5.00 | < 5.00 | < 5.00 | < 5.00 | < 5.00 |
| CC(C)=CCC/C(C)=C/Cc1c(O)cc2c(c1O)C(=O)C[C@@H](c1ccc(O)c(O)c1)O2 [NYMPHAEOL A] | > 5.00 | 5.49 | > 5.00 | > 5.00 | 5.62 | > 5.00 | 5.23 |
| CC[C@H](CO)Nc1nc(NCc2ccccc2O)c2ncn(C(C)C)c2n1 [OLOMOUCINE II] |  | 5.09 | 5.00 | 5.22 | 5.14 | 5.34 | 5.27 |
| COc1cc([C@@H]2CC(=O)c3c(cc(O)c(C/C=C(\C)C/C=C/C(C)(C)O)c3O)O2)ccc1O [TOMENTODIPLACONE B] | < 5.00 | < 5.00 | < 5.00 | < 5.00 | < 5.00 | < 5.00 | < 5.00 |
| C=C(C)C(O)CC/C(C)=C/Cc1c(O)cc2c(c1O)C(=O)C[C@@H](c1ccc(O)c(OC)c1)O2 (stereo partly specified) [TOMENTODIPLACONE] | < 5.00 | < 5.00 | < 5.00 | < 5.00 | < 5.00 | < 5.00 | < 5.00 |
